Screening data (PubChem)
S1P3 agonist – S1P3 (human) receptor agonism. Q99500. S1P3 NFAT-BLA reporter cells, FRET ratio; relative to 1 µM S1P, basal subtracted. activation, % at 4.5 µM. 0.1% of 60,000 active;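 active = activation above the screen-wide mean plus 3 SD, cut at about 4.5% in these data, passing the limit was not always enough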
Target sequence (Q99500 whole entry, looked up): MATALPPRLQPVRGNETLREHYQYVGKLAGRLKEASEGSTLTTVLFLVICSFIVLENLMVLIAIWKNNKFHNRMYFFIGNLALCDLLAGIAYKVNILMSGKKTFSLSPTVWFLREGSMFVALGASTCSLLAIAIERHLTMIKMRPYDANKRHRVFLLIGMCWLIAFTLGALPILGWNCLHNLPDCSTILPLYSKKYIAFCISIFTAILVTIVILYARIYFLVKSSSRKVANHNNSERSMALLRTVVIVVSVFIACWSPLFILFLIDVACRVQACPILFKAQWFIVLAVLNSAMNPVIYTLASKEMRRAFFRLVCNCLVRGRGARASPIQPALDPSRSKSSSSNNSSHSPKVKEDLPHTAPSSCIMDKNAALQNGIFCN
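Measure – % activation relative to 1 µM S1P (100%), per plate · System – stable CHO line with human S1P3, Gα16, NFAT-BLA reporter · Timing – cells plated overnight, compound 4 h 37 °C, substrate 2 h RT · Technique – fluorescent BLA substrate, ex 405 nm, em 460/535 nm ratio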
HTR1A agonist – activates the human 5-HT1a serotonin receptor; P08908; CHO 5-HT1a Ga15 NFAT-bla reporter, FRET ratio; 0% basal, 100% maximal reference agonist; activation, % at 10 µM; 0.56% of 65,000 active; AID 567;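 active = activation above the screen-wide mean activation plus 3 SD, cut at about 19% in these data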
HTR1E agonist – 5-HT1E (human) receptor agonism | activation, % at 6 µM | CHO 5-HT1E Ga15 NFAT-bla reporter, FRET; 0% DMSO wells, 100% control agonist wells | P28566 | 0.69% of 65,000 active;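 active = activation above a set limit, the screen-wide mean activation plus 3 SD, cut at about 8.5% in these data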
S1P1 ag-PAM – activates or potentiates agonism at human S1P1 receptor. 0.57% of 56,000 active. S1P1 CRE-bla cells, forskolin, beta-lactamase FRET, potentiator mode; S1P1 agonist co-added at EC20, 2 nM; 100% = saturating reference agonist, 0% = basal. activation, % at 9.5 µM;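 active = activation above a cutoff set at the mean activation of all tested compounds plus 3 SD, cut at about 54% in these data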;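 also: forskolin at 4 µM as EC80 and the EC20 agonist is SEW2871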
5HT1E antag – antagonists of human 5-HT1E serotonin receptor; P28566; CHO 5-HT1E Ga15 NFAT-bla reporter, FRET, antagonist; inhibition, % at 6 µM; 0.99% of 65,000 active;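 active = inhibition above a set limit, the mean inhibition across every tested compound plus 3 SD, cut at about 29% in these data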;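 also: signal is the 460 over 535 nm emission ratio of beta-lactamase substrate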
5HT1a antag – 5-HT1a (human) receptor antagonism; 0.68% of 62,000 active; inhibition, % at 10 µM; CHO 5-HT1a Ga15 NFAT-bla reporter, antagonist mode; AID 612;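 active = inhibition above the mean of all tested compounds plus 3 SD, cut at about 43% in these data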;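 also: receptor stimulated by 5-CT agonist at 100 nM near EC80; beta-lactamase reporter measured by ratiometric fluorescence of a cleavable substrate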
Large screens that a line does not name were inactive. Sampled rows, rich in hits. Any-hit rate of the full collection: about 2.9%.

O=S(=O)(NC1CCCCC1)c1ccc(Cl)s1	none
CC(=O)OC(C(=O)NC1CCCCC1)c1ccc(C)cc1 (configuration not stated)	HTR1E agonist 32
CC1(C)CC(=O)C(C=Nc2cccnc2)=C(O)C1	5HT1E antag 33
CCN1CCN(S(=O)(=O)c2ccc(S(=O)(=O)N(CC)Cc3ccccc3)cc2)CC1	none
COc1cc(OC)c(OC)cc1CNC1CCCCCC1	HTR1A agonist 33.0
Cc1[nH]c2ccc(C(=O)OCCN(C)C)cc2c1C	HTR1E agonist 31
c1ccc2[nH]c(CSc3nnc(-c4ccncc4)o3)nc2c1	none
Cc1occc1C(=O)N1CCN(c2ccc(Cl)c(Cl)c2)CC1	S1P1 ag-PAM 69
O=C(CSc1oc(-c2ccco2)nc1S(=O)(=O)c1ccc(Cl)cc1)NCC1CCCO1 (configuration not stated)	none (no result: S1P3 agonist, S1P1 ag-PAM)
CCOc1ccccc1N1CCN(Cc2cccc(OC)c2OC)CC1	5HT1a antag 58
Cc1cc(C#N)c(C)n1-c1cc(C(F)(F)F)ccc1N1CCOCC1	5HT1a antag 43
Cc1cc(C(=O)N2CCN(C(c3ccccc3)c3ccccc3)CC2)on1	S1P1 ag-PAM 88
C=CCOC(=O)N1CCN(c2cccc(C(F)(F)F)c2)CC1	none
Cn1c(Cl)nc2ccccc21	none
CCOC(=O)c1oc2cc(O)c(CC)cc2c(=O)c1-c1ccc2c(c1)OCCO2	none
COc1ccccc1C1c2c(oc3ccc(Cl)cc3c2=O)C(=O)N1c1cc(C)on1 (configuration not stated)	none
COc1ccc2cc(CN(Cc3cccnc3)S(=O)(=O)c3ccccc3)c(=O)[nH]c2c1	none
c1ccc(CNn2nnnc2-c2ccccc2)cc1	none
COc1cc2c(cc1NC(=O)CCCN1C(=O)CCC1=O)oc1ccccc12	none
Clc1ccc2[nH]c3c(NCC4CCCO4)ncnc3c2c1 (configuration not stated)	5HT1E antag 32
COc1cc(OC)cc(C(=O)Nc2ccc(-n3cnnn3)c(C)c2)c1	HTR1E agonist 36
Cc1ccc(-c2nnn(CC(=O)N(c3cccc(F)c3)C(C(=O)NC3CCCC3)c3ccco3)n2)o1 (configuration not stated)	5HT1E antag 32
CCOC(=O)c1c(NC(=O)CSc2nnc(-c3cccnc3)n2Cc2ccco2)sc(C)c1C	none
CCN=C(NCC)SC1CC(=O)N(c2cccc(OCC)c2)C1=O (configuration not stated)	none
CCCCC(c1nnnn1CC1CCCO1)N1CCN(c2nc3ccccc3s2)CC1 (configuration not stated)	HTR1E agonist 10
CCOC(=O)COn1c(=O)c(=O)n(O)c2ccccc21	none (no result: S1P1 ag-PAM)
O=C(c1ccco1)N1CCN(C(=O)C2CCN(S(=O)(=O)Cc3ccccc3)CC2)CC1	none
CC(CN1CCCC1)OC(=O)COc1ccccc1 (configuration not stated)	none
Cc1cc(C(=O)Nc2sc(C)c(-c3ccc(F)cc3)c2C(N)=O)no1	S1P1 ag-PAM 102
CCCn1c(CNS(=O)(=O)c2ccc(C)cc2)nc2ccccc21	none
COc1ccccc1N1CCN(c2cc(N3CCCC3)nc(C)n2)CC1	none
CCOC(=O)c1cnc(-n2nc(C)cc2C)nc1NCc1ccccc1	5HT1a antag 47.4
O=C(CSc1nc(-c2ccncc2)nn1CC(=O)N1CCCCC1)NC1CCCC1	none (no result: S1P3 agonist, S1P1 ag-PAM)
Nc1nc(CSCc2ccccc2)nc(N2CCOCC2)n1	none
CN(C)CCOc1ccccc1Cc1ccccc1	HTR1E agonist 16 (no result: 5HT1a antag)
CCOC(=O)c1ccc2[nH]c(C)c(CCC(C)=O)c(=O)c2c1	none
CNCc1cc2ccc(C)cc2[nH]c1=O	none
CC(C)(NCc1ccccc1Cl)C(=O)O	none
CCCCC(CC)Cn1c(N)c(C#N)c2nc3ccccc3nc21 (configuration not stated)	HTR1A agonist 46, HTR1E agonist 17
CCN(CC)CCCN1C(=O)C(O)=C(C(C)=O)C1c1ccc(OC)cc1OC (configuration not stated)	none
COc1ccccc1N1CCN(CC(O)COc2c(OC)cccc2OC)CC1 (configuration not stated)	5HT1a antag 95.1
CCOC(=O)CSc1cccc2cccnc12	5HT1E antag 40
CCOc1ccc(-c2nc(-c3ccncc3)no2)cc1OCC	S1P3 agonist 53.9, S1P1 ag-PAM 110.6
CCOC(=O)c1ccc(NS(=O)(=O)c2cc(C)ccc2OC)cc1	none
O=C(O)Cn1c(SC2CCCCC2)nc2ccccc21	HTR1A agonist 19
c1csc(-c2csc3nc(CN4CCOCC4)nc(NCc4ccc5c(c4)OCO5)c23)c1	5HT1a antag 51.6
COc1ccc(-c2noc(-c3ccccc3C(=O)Nc3cccc(OC)c3)n2)cc1	none
CCOCCCn1c(=S)[nH]c2cc(C(=O)NCCOC)ccc2c1=O	HTR1E agonist 16 (no result: S1P3 agonist, S1P1 ag-PAM)
O=C(NC1CCCCC1)C(c1ccccc1F)N(Cc1ccco1)C(=O)Cn1nnc2ccccc21 (configuration not stated)	5HT1a antag 55
CCCC(=O)Nc1nn(C)c2nc3c(C)cccc3cc12	none
COc1ccc(Cc2nc(-c3ccc(-n4cccc4)cc3)no2)cc1OC	S1P1 ag-PAM 66
Cn1cc(/C(Cc2ccccc2)=N\O)c2ccccc21	HTR1E agonist 57
Cc1ccccc1OCc1nc(-c2ccc(NC(=O)c3ccco3)cc2)no1	none (no result: S1P3 agonist, S1P1 ag-PAM)
CCCCCCNC(=O)c1c(N)n(/N=C/c2ccco2)c2nc3ccccc3nc12	HTR1A agonist 31
O=S(=O)(c1ccc(NCCc2c[nH]c3ccccc23)nc1)N1CCOCC1	none
O=C(Nn1c(=S)[nH]c2ccccc2c1=O)c1ccncc1	none
C/C=C/Cn1c(SCc2ccc(C)cc2)nc2c1c(=O)[nH]c(=O)n2C	5HT1E antag 30
Cc1c(/C=N/n2cnnc2)c2ccccc2n1CCOc1ccccc1	5HT1E antag 34
Nn1c(SCC(=O)Nc2cccc(F)c2)nnc1C1CCCCC1	none
Cc1ccc2cc3cc(C(=O)NCCC(C)C)oc3nc2c1	none
CCN(CC)c1ccc(-c2nn3c(-c4ccccc4OC)nnc3s2)cc1	5HT1E antag 67, 5HT1a antag 70
